Converted amounts (≈) assume the structure as drawn.
What was measured:
Escherichia coli [1] = assay: Antibacterial activity against Escherichia coli ATCC 35210 after 24 hr by microdilution test; format: functional; conditions: ATCC 35210, 24 h
Method in brief: (§1)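 Broth microdilution in LB medium, about 1.0×10^4 cfu per well; compounds from 1 mg/ml stocks in 5% DMSO. Incubated 24 h. MIC is the lowest concentration with no visible growth under a binocular microscope. Run in duplicate, repeated three times.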

Aspergillus fumigatus [2] = assay: Fungicidal activity against Aspergillus fumigatus after 72 hrs by serial subcultivation method; format: functional
Talaromyces funiculosus [3] = assay: Fungicidal activity against Penicillium funiculosum ATCC 36839 after 72 hrs by serial subcultivation method; format: functional; conditions: ATCC 36839, 72 h
Staphylococcus aureus [4] = assay: Antibacterial activity against Staphylococcus aureus ATCC 6538 after 24 hr by microdilution test; format: functional; conditions: ATCC 6538, 24 h; method in brief: as §1
Pseudomonas aeruginosa [5] = assay: Antibacterial activity against Pseudomonas aeruginosa ATCC 27853 after 24 hr by microdilution test; format: functional; conditions: ATCC 27853, 24 h; method in brief: as §1
Mus musculus [6] = assay: Acute toxicity in AKR mouse up to 0.5 mmol/kg, ip; format: organism-based; conditions: in vivo
Aspergillus niger [7] = assay: Fungicidal activity against Aspergillus niger ATCC 6275 after 72 hrs by serial subcultivation method; format: functional; conditions: ATCC 6275, 72 h
Trichoderma viride [8] = assay: Fungicidal activity against Trichoderma viride IAM 5061 after 72 hrs by serial subcultivation method; format: functional; conditions: IAM 5061, 72 h
[9] = Inhibition of soybean lipoxygenase assessed as inhibition of sodium linolate conversion to 13-hydroperoxylinoleic acid after 4 mins by spectrophotometry; design: species or system Glycine max; conditions: read-out: IC50
Micrococcus flavus [10] = assay: Bactericidal activity against Micrococcus flavus ATCC 10240 after 72 hrs by serial subcultivation method; format: functional; conditions: ATCC 10240, 72 h
Micrococcus flavus [11] = assay: Antibacterial activity against Micrococcus flavus ATCC 10240 after 24 hr by microdilution test; format: functional; conditions: ATCC 10240, 24 h; method in brief: as §1
Talaromyces funiculosus [12] = assay: Antifungal activity against Penicillium funiculosum ATCC 36839 after 72 hrs by serial dilution technique; format: functional; conditions: ATCC 36839, 72 h
Method in brief: (§2)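 Serial dilution in malt broth; compounds from 1 mg/ml stocks in 5% DMSO; 72 h at 28 °C. MIC is the lowest concentration with no visible growth under a binocular microscope. Run in duplicate, repeated three times.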

Mus musculus [13] = assay: Antiinflammatory activity in AKR mouse assessed as inhibition of carrageenan-induced paw edema at 0.01 mmol/kg, ip measured after 3.5 hrs of carrageenan-challenge; format: functional
Method in brief: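 AKR mice of both sexes (pregnant females excluded), 6-10 per group, fasted during the experiment. Edema induced by intradermal 0.05 mL of 2% carrageenin into the right hind paw. Compound given at 0.01 mmol/kg ip, suspended in water with Tween-80, at the same time as carrageenin.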

Escherichia coli [14] = assay: Bactericidal activity against Escherichia coli ATCC 35210 after 72 hrs by serial subcultivation method; format: functional; conditions: ATCC 35210, 72 h
Staphylococcus aureus [15] = assay: Bactericidal activity against Staphylococcus aureus ATCC 6538 after 72 hrs by serial subcultivation method; format: functional; conditions: ATCC 6538, 72 h
Aspergillus flavus [16] = assay: Antifungal activity against Aspergillus flavus ATCC 9643 after 72 hrs by serial dilution technique; format: functional; conditions: ATCC 9643, 72 h; method in brief: as §2
Aspergillus niger [17] = assay: Antifungal activity against Aspergillus niger ATCC 6275 after 72 hrs by serial dilution technique; format: functional; conditions: ATCC 6275, 72 h; method in brief: as §2
Trichoderma viride [18] = assay: Antifungal activity against Trichoderma viride IAM 5061 after 72 hrs by serial dilution technique; format: functional; conditions: IAM 5061, 72 h; method in brief: as §2
Aspergillus flavus [19] = assay: Fungicidal activity against Aspergillus flavus ATCC 9643 after 72 hrs by serial subcultivation method; format: functional; conditions: ATCC 9643, 72 h
Listeria monocytogenes [20] = assay: Bactericidal activity against Listeria monocytogenes NCTC 7973 after 72 hrs by serial subcultivation method; format: functional; conditions: NCTC 7973, 72 h
Pseudomonas aeruginosa [21] = assay: Bactericidal activity against Pseudomonas aeruginosa ATCC 27853 after 72 hrs by serial subcultivation method; format: functional; conditions: ATCC 27853, 72 h
Penicillium ochrochloron [22] = assay: Fungicidal activity against Penicillium ochrochloron ATCC 9112 after 72 hrs by serial subcultivation method; format: functional; conditions: ATCC 9112, 72 h
Bacillus cereus [23] = assay: Bactericidal activity against Bacillus cereus clinical isolate after 72 hrs by serial subcultivation method; format: functional
Penicillium ochrochloron [24] = assay: Antifungal activity against Penicillium ochrochloron ATCC 9112 after 72 hrs by serial dilution technique; format: functional; conditions: ATCC 9112, 72 h; method in brief: as §2
Bacillus cereus [25] = assay: Antibacterial activity against Bacillus cereus clinical isolate after 24 hr by microdilution test; format: functional; method in brief: as §1
Aspergillus fumigatus [26] = assay: Antifungal activity against Aspergillus fumigatus after 72 hrs by serial dilution technique; format: functional; method in brief: as §2
[27] = molecular target: T1, Prostaglandin G/H synthase 1 (Ovis aries) (UniProt P05979); assay: Inhibition of ovine COX1 assessed as inhibition of PGF2a production by enzyme immunoassay; design: concentration or dose not given beside the values; conditions: concentration not given here
T1 sequence (whole entry): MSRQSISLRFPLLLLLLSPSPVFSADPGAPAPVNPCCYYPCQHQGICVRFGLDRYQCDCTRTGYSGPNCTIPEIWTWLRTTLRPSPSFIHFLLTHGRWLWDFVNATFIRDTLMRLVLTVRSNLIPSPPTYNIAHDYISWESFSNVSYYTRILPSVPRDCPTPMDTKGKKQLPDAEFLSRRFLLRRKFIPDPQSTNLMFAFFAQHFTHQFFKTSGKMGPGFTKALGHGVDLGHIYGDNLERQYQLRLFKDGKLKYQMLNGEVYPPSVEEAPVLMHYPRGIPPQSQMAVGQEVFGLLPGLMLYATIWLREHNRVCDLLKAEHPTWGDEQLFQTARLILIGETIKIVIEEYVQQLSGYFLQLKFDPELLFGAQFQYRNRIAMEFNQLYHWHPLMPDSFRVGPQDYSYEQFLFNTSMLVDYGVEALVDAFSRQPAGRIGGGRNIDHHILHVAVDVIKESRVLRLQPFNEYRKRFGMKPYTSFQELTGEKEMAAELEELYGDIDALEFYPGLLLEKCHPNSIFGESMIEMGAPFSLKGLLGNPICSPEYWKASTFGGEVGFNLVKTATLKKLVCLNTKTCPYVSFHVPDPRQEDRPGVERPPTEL
Method in brief: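 Ovine COX-1 from a commercial screening kit, tested with 0.1 µM arachidonic acid, which is below the saturating level. COX-derived PGH2 is reduced by SnCl2 to PGF2a, quantified by enzyme immunoassay with a broad prostaglandin antibody. At least triplicate.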

Listeria monocytogenes [28] = assay: Antibacterial activity against Listeria monocytogenes NCTC 7973 after 24 hr by microdilution test; format: functional; conditions: NCTC 7973, 24 h; method in brief: as §1

| Structure (SMILES) | MIC (Escherichia coli [1]) [µM] | MFC (Aspergillus fumigatus [2]) [µM] | MFC (Talaromyces funiculosus [3]) [µM] | MIC (Staphylococcus aureus [4]) [µM] | MIC (Pseudomonas aeruginosa [5]) [µM] | Activity (Mus musculus [6]) | MFC (Aspergillus niger [7]) [µM] | MFC (Trichoderma viride [8]) [µM] | IC50 [9] [µM] | MBC (Micrococcus flavus [10]) [µM] | MIC (Micrococcus flavus [11]) [µM] | MIC (Talaromyces funiculosus [12]) [µM] | inhibition in vivo at 10 µmol/kg (Mus musculus [13]) [%] | MBC (Escherichia coli [14]) [µM] | MBC (Staphylococcus aureus [15]) [µM] | MIC (Aspergillus flavus [16]) [µM] | MIC (Aspergillus niger [17]) [µM] | MIC (Trichoderma viride [18]) [µM] | MFC (Aspergillus flavus [19]) [µM] | MBC (Listeria monocytogenes [20]) [µM] | further results |
| --- | --- | --- | --- | --- | --- | --- | --- | --- | --- | --- | --- | --- | --- | --- | --- | --- | --- | --- | --- | --- | --- |
| COc1ccccc1/C=C1\S/C(=N/c2nccs2)NC1=O | 31.5 (≈ 10 µg/mL) | 31.5 (≈ 10 µg/mL) | 31.5 (≈ 10 µg/mL) | 31.5 (≈ 10 µg/mL) | 31.5 (≈ 10 µg/mL) | Non-toxic | 31.5 (≈ 10 µg/mL) | 31.5 (≈ 10 µg/mL) | 63 | 31.5 (≈ 10 µg/mL) | 31.5 (≈ 10 µg/mL) | 15.8 (≈ 5.01 µg/mL) | 50 | 63 (≈ 20 µg/mL) | 63 (≈ 20 µg/mL) | 23.6 (≈ 7.49 µg/mL) | 15.8 (≈ 5.01 µg/mL) | 15.8 (≈ 5.01 µg/mL) | 31.5 (≈ 10 µg/mL) | 63 (≈ 20 µg/mL) | MBC (Pseudomonas aeruginosa [21]): 63 µM (≈ 20 µg/mL); MFC (Penicillium ochrochloron [22]): 31.5 µM (≈ 10 µg/mL); MBC (Bacillus cereus [23]): 31.5 µM (≈ 10 µg/mL); MIC (Penicillium ochrochloron [24]): 15.8 µM (≈ 5.01 µg/mL); MIC (Bacillus cereus [25]): 31.5 µM (≈ 10 µg/mL); MIC (Aspergillus fumigatus [26]): 15.8 µM (≈ 5.01 µg/mL); inhibition [27]: 86%; MIC (Listeria monocytogenes [28]): 31.5 µM (≈ 10 µg/mL) |
| O=C1N/C(=N\c2nccs2)S/C1=C\c1ccc(Br)cc1 | 27.3 (≈ 10 µg/mL) | 27.3 (≈ 10 µg/mL) | 27.3 (≈ 10 µg/mL) | 13.7 (≈ 5.02 µg/mL) | 27.3 (≈ 10 µg/mL) | Non-toxic | 27.3 (≈ 10 µg/mL) | 27.3 (≈ 10 µg/mL) | 66 | 54.6 (≈ 20 µg/mL) | 27.3 (≈ 10 µg/mL) | 20.5 (≈ 7.51 µg/mL) | 42.2 | 54.6 (≈ 20 µg/mL) | 27.3 (≈ 10 µg/mL) | 13.7 (≈ 5.02 µg/mL) | 13.7 (≈ 5.02 µg/mL) | 13.7 (≈ 5.02 µg/mL) | 27.3 (≈ 10 µg/mL) | 54.6 (≈ 20 µg/mL) | MBC (Pseudomonas aeruginosa [21]): 54.6 µM (≈ 20 µg/mL); MFC (Penicillium ochrochloron [22]): 27.3 µM (≈ 10 µg/mL); MBC (Bacillus cereus [23]): 54.6 µM (≈ 20 µg/mL); MIC (Penicillium ochrochloron [24]): 13.7 µM (≈ 5.02 µg/mL); MIC (Bacillus cereus [25]): 20.5 µM (≈ 7.51 µg/mL); MIC (Aspergillus fumigatus [26]): 13.7 µM (≈ 5.02 µg/mL); inhibition [27]: 67%; MIC (Listeria monocytogenes [28]): 27.3 µM (≈ 10 µg/mL) |
| Cc1csc(/N=C2\NC(=O)/C(=C/c3ccccc3Cl)S2)n1 | 119 (≈ 40 µg/mL) | 20.9 (≈ 7.02 µg/mL) | 20.9 (≈ 7.02 µg/mL) | 59.6 (≈ 20 µg/mL) | 59.6 (≈ 20 µg/mL) | Non-toxic | 20.9 (≈ 7.02 µg/mL) | 20.9 (≈ 7.02 µg/mL) | 79 | 59.6 (≈ 20 µg/mL) | 29.8 (≈ 10 µg/mL) | 17.9 (≈ 6.01 µg/mL) | 43 | 119 (≈ 40 µg/mL) | 119 (≈ 40 µg/mL) | 20.9 (≈ 7.02 µg/mL) | 14.9 (≈ 5 µg/mL) | 17.9 (≈ 6.01 µg/mL) | 20.9 (≈ 7.02 µg/mL) | 119 (≈ 40 µg/mL) | MBC (Pseudomonas aeruginosa [21]): 119 µM (≈ 40 µg/mL); MFC (Penicillium ochrochloron [22]): 20.9 µM (≈ 7.02 µg/mL); MBC (Bacillus cereus [23]): 119 µM (≈ 40 µg/mL); MIC (Penicillium ochrochloron [24]): 14.9 µM (≈ 5 µg/mL); MIC (Bacillus cereus [25]): 59.6 µM (≈ 20 µg/mL); MIC (Aspergillus fumigatus [26]): 17.9 µM (≈ 6.01 µg/mL); inhibition [27]: 97%; MIC (Listeria monocytogenes [28]): 119 µM (≈ 40 µg/mL) |
| O=C1N/C(=N\c2nc(-c3ccccc3)cs2)S/C1=C\c1ccc(Cl)cc1 | 50 (≈ 19.9 µg/mL) | 27.3 (≈ 10.9 µg/mL) | 27.3 (≈ 10.9 µg/mL) | 50 (≈ 19.9 µg/mL) | 50 (≈ 19.9 µg/mL) | Non-toxic | 27.3 (≈ 10.9 µg/mL) | 27.3 (≈ 10.9 µg/mL) | 54 | 25 (≈ 9.95 µg/mL) | 25 (≈ 9.95 µg/mL) | 20.5 (≈ 8.16 µg/mL) | 27.3 | 50 (≈ 19.9 µg/mL) | 100 (≈ 39.8 µg/mL) | 13.7 (≈ 5.45 µg/mL) | 13.7 (≈ 5.45 µg/mL) | 13.7 (≈ 5.45 µg/mL) | 27.3 (≈ 10.9 µg/mL) | 100 (≈ 39.8 µg/mL) | MBC (Pseudomonas aeruginosa [21]): 100 µM (≈ 39.8 µg/mL); MFC (Penicillium ochrochloron [22]): 27.3 µM (≈ 10.9 µg/mL); MBC (Bacillus cereus [23]): 50 µM (≈ 19.9 µg/mL); MIC (Penicillium ochrochloron [24]): 13.7 µM (≈ 5.45 µg/mL); MIC (Bacillus cereus [25]): 25 µM (≈ 9.95 µg/mL); MIC (Aspergillus fumigatus [26]): 13.7 µM (≈ 5.45 µg/mL); inhibition [27]: 78%; MIC (Listeria monocytogenes [28]): 50 µM (≈ 19.9 µg/mL) |

Source: ChEMBL document CHEMBL2311431, “Synthesis and biological evaluation of some 5-arylidene-2-(1,3-thiazol-2-ylimino)-1,3-thiazolidin-4-ones as dual anti-inflammatory/antimicrobial agents” (Bioorg Med Chem, 2013)
